Experimental data from ChEMBL document CHEMBL3407434, “Antivascular and anti-parasite activities of natural and hemisynthetic flavonoids from New Caledonian Gardenia species (Rubiaceae)” (Eur J Med Chem, 2015).

Assays:
[1] = Cytotoxicity against rat L6 cells assessed as viable cells at 1 uM after 72 hrs by MTT assay relative to control; format: cell-based; settings: read-out: Activity
Procedure, shortened: (§1)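 L6 rat skeletal myoblasts, about 4 × 10^4 cells/well, dosed 24 h after seeding at 10 and 1 µM, in triplicate. After 72 h, MTT was added for 2 h, formazan was dissolved in detergent for 2 h at room temperature in the dark, and absorbance was read at 570 nm. Results are given as percent viable cells.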

[2] = test system: Trypanosoma brucei gambiense; test: Antitrypanosomal activity against Trypanosoma brucei gambiense Feo assessed as parasite growth inhibition at 50 uM after 72 hrs by fluorescence assay relative to control; format: functional; settings: read-out: GI
Procedure, shortened: (§2)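 Bloodstream-form T. b. gambiense Feo at 10^5 parasites/mL, screened at 50 and 10 µM in triplicate. Incubated 72 h at 37 °C under 5% CO2. Values are percent of untreated controls. Pentamidine served as positive control.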

Tubulin (Homo sapiens) = Tubulin (Homo sapiens) (UniProt P68371+Q9H4B7+P0DPH7+P68366+Q13509+Q71U36+P04350+Q3ZCM7+P07437+P68363+Q9BQE3+Q6PEY2+Q13885+Q9BVA1+Q9BUF5); test: Inhibition of tubulin (unknown origin) polymerization at 30 uM preincubated for 45 mins followed by GTP addition measured after 2 hrs by fluorescence assay relative to control; format: protein-complex assay
Leishmania amazonensis = test: Leishmanicidal activity against promastigote stage of Leishmania amazonensis MHOM/BR/PH8 after 48 hrs by MTT assay; format: functional, organism-based; settings: MHOM/BR/PH8, 48 h
Procedure, shortened: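 L. amazonensis MHOM/BR/PH8 promastigotes in Schneider's medium with 20% heat-inactivated FCS, at 10^5 per well in log phase. MTT was added for 4 h at 37 °C, formazan dissolved in DMSO and read at 570 nm. Amphotericin B was the reference drug.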

[3] = Antivascular activity in human EAhy926 cells assessed as concentration require to adopt rounding shape after 2 hrs by microscopic analysis; format: functional, EA.hy 926
[4] = Cytotoxicity against rat L6 cells assessed as viable cells at 10 uM after 72 hrs by MTT assay relative to control; format: cell-based; settings: read-out: Activity; procedure, shortened: as §1
Plasmodium falciparum [5] = test: Antiplasmodial activity against Plasmodium falciparum FcB1/Columbia infected in human red blood cells assessed as parasite growth inhibition at 10 uM after 48 hrs by [3H]-hypoxanthine incorporation assay relative to control; format: functional; settings: read-out: GI
Procedure, shortened: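 P. falciparum FcB1 (Colombia) grown in human red cells, in triplicate. Screened at 50 and 10 µM in 96-well plates for 48 h at 37 °C under reduced oxygen, then [3H]-hypoxanthine was added and incorporation counted. Counts per minute are given as percent of untreated controls.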

B16 = test: Cytotoxicity against mouse B16 cells assessed as cell viability after 48 hrs by MTT assay; format: cell-based; settings: B16, 48 h
Procedure, shortened: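 B16 murine melanoma cells, 5000/well, treated 24 h after plating. Compounds were tested at 0.01 to 100 µM final (DMSO stock 2.5 mg/mL), in triplicate, for 48 h at 37 °C under 5% CO2.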

Tubulin = test: Inhibition of tubulin (unknown origin) polymerization preincubated for 45 mins followed by GTP addition measured after 2 hrs by fluorescence assay; format: protein-complex assay, Homo sapiens
[6] = test system: Trypanosoma brucei gambiense; test: Antitrypanosomal activity against Trypanosoma brucei gambiense Feo assessed as parasite growth inhibition at 10 uM after 72 hrs by fluorescence assay relative to control; format: functional; settings: read-out: GI; procedure, shortened: as §2
[7] = test system: Trypanosoma brucei gambiense; test: Antitrypanosomal activity against Trypanosoma brucei gambiense Feo assessed as parasite growth inhibition after 72 hrs by fluorescence assay; format: functional, organism-based
Procedure, shortened: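 Bloodstream-form T. b. gambiense Feo at 10^5 parasites/mL, screened at 50 and 10 µM in triplicate. Incubated 72 h at 37 °C under 5% CO2. Resazurin (45 µM final) was added for 4 h at 37 °C, followed by 22 h at room temperature, and fluorescence read at ex 535/em 590 nm. Values are percent of untreated controls. […] Pentamidine served as positive control.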

Plasmodium falciparum [8] = test: Antiplasmodial activity against Plasmodium falciparum FcB1/Columbia infected in human red blood cells assessed as parasite growth inhibition after 48 hrs by [3H]-hypoxanthine incorporation assay; format: functional, organism-based
Procedure, shortened: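 P. falciparum FcB1 (Colombia) grown in human red cells, in triplicate. Screened at 50 and 10 µM in 96-well plates for 48 h at 37 °C under reduced oxygen, then [3H]-hypoxanthine was added and incorporation counted. Counts per minute are given as percent of untreated controls. Selected compounds were then re-run at 100 to 0.195 µM, with IC50 taken from sigmoidal inhibition curves.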

Row | SMILES | viability at 72 h, 1 µM [1] | inhibition of growth at 50 µM [2] | inhibition (Tubulin (Homo sapiens)) | IC50 (Leishmania amazonensis) | Activity [3] | viability at 72 h, 10 µM [4] | inhibition of growth at 10 µM (Plasmodium falciparum [5]) | IC50 (B16) | IC50 (Tubulin) | inhibition of growth at 10 µM [6] | IC50 [7] | IC50 (Plasmodium falciparum [8]) | IC90 (Plasmodium falciparum [8])
1 | COc1ccc(-c2oc3cc(O)c(OC)c(O)c3c(=O)c2OC)cc1OC | 99.7% | 99.8% | 75.1% | 8.15 µM | 25 µM | 94.7% | 21.3% | 28.9 µM | 19.3 µM | 76.2% | – | – | –
2 | COc1cc(-c2oc3cc(O)c(OC)c(O)c3c(=O)c2OC)cc(O)c1OC | 97.6% | 82.6% | 99% | 10.2 µM | 1.6 µM | 44.2% | 0% | 33.9 µM | 17.8 µM | 37.8% | – | – | –
3 | COc1c(-c2ccc(O)cc2)oc2cc(O)cc(O)c2c1=O [ISOKAEMPFERIDE] | 85% | 93.4% | – | 14.3 µM | >100 µM | 61% | 2.9% | 75.8 µM | – | 36.6% | – | – | –
4 | CC(=O)Oc1ccc(-c2oc3cc(OC(C)=O)cc(O)c3c(=O)c2OC(C)=O)cc1 | 90.2% | 5.6% | – | 12.3 µM | >100 µM | 94.8% | 7.6% | 39.8 µM | – | 0% | – | – | –
5 | C[C@@H]1[C@H](O)[C@@H](C)/C=C/C=C/C=C/C=C/C=C/C=C/C=C/[C@H](O[C@@H]2O[C@H](C)[C@@H](O)[C@H](N)[C@@H]2O)C[C@@H]2O[C@](O)(C[C@@H](O)C[C@@H](O)[C@H](O)CC[C@@H](O)C[C@@H](O)CC(=O)O[C@H]1C)C[C@H](O)[C@H]2C(=O)O [AMPHOTERICIN B] | – | – | – | 0.0725 µM | – | – | – | – | – | – | – | – | –
6 | COc1ccc(-c2oc3cc(OC)cc(O)c3c(=O)c2OC)cc1 | 99.1% | 19.9% | – | 33 µM | 100 µM | 100% | 3.9% | > 100 µM | – | 4.6% | – | – | –
7 | COc1ccc(-c2oc3cc(OC)c(OC)c(O)c3c(=O)c2OC)cc1 | 85.3% | 8% | – | 14.8 µM | >100 µM | 96.5% | 0% | > 100 µM | – | 18.3% | – | – | –
8 | O=c1c(O)c(-c2ccc(O)cc2)oc2cc(O)cc(O)c12 [KAEMPFEROL] | 93.8% | 86.5% | – | 27.6 µM | >100 µM | 100% | 0% | 53.7 µM | – | 55.1% | – | – | –
9 | COc1cc(O)c2c(=O)c(OC)c(-c3ccc(O)cc3)oc2c1 [KUMATAKENIN] | 81.3% | 26.4% | – | 22.9 µM | 50 µM | 38.7% | 7.2% | 57.5 µM | – | 25.2% | – | – | –
10 | COc1cc(-c2oc3cc(OC)c(OC)c(O)c3c(=O)c2OC)cc(OC)c1OC | 99.2% | 40.5% | – | 21.8 µM | >100 µM | 53.5% | 21.7% | 11.5 µM | – | 17.6% | – | – | –
11 | COc1c(O)c(OC)c2oc(-c3ccc(O)cc3)c(OC)c(=O)c2c1O | 88.4% | 50.7% | – | 27.3 µM | >100 µM | 80.4% | 0.6% | > 100 µM | – | 14.6% | – | – | –
12 | N=C(N)c1ccc(OCCCCCOc2ccc(C(=N)N)cc2)cc1 [PENTAMIDINE] | – | – | – | – | – | – | – | – | – | – | 0.007 µM | – | –
13 | COc1ccc(/C=C\c2cc(OC)c(OC)c(OC)c2)cc1O [COMBRETASTATIN A4] | – | – | – | – | 0.27 µM | – | – | – | – | – | – | – | –
14 | COc1c(O)cc2oc(-c3ccc(O)cc3)c(OC)c(=O)c2c1O [3,6-DIMETHOXY KAEMPFEROL] | 86.2% | 88.8% | – | 8.07 µM | >100 µM | 73.5% | 0% | 74.1 µM | – | 40.7% | – | – | –
15 | COc1ccc(-c2oc3cc(O)c(OC)c(O)c3c(=O)c2OC)cc1 [SANTIN] | 90.9% | 83.1% | 100% | 63.1 µM | 12.5 µM | 40.8% | 0% | 45.7 µM | 5.7 µM | 33.2% | – | – | –
16 | COc1cc(-c2oc3cc(O)c(OC)c(O)c3c(=O)c2OC)cc(OC)c1OC | 96.1% | 38.1% | 69.9% | 9.65 µM | 12.5 µM | 78.2% | 13.2% | 91.2 µM | 21.4 µM | 42.9% | – | – | –
17 | COc1ccc(-c2oc3cc(OC)c(OC)c(OC)c3c(=O)c2OC)cc1 | 88.3% | 24.9% | – | 37.2 µM | 50 µM | 93.6% | 0% | > 100 µM | – | 29.4% | – | – | –
18 | COc1cc(-c2oc3cc(OC)c(OC)c(OC)c3c(=O)c2OC)cc(OC)c1OC | 93.8% | 72.4% | – | 31.6 µM | >100 µM | 81.2% | 35% | > 100 µM | – | 25.9% | – | 5.8 µM | 10.8 µM
